From paper PMC3594046 (Bioorganic & medicinal chemistry letters, 2013)

Experiments:
[1] = target: T1, TRβ-LBD / SRC2-2 peptide interaction (Homo sapiens, UniProt P10828); assay: Fluorescence polarization; type: binding
T1 sequence (P10828 217-461 limits assumed): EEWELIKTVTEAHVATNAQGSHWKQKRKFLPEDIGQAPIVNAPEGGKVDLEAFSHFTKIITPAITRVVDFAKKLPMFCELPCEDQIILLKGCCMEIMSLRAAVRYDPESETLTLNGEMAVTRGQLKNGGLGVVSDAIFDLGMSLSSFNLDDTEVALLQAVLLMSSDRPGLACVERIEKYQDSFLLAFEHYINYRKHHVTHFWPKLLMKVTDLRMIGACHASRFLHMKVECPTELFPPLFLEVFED
Summary of the method: (§1)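 Fluorescence polarization competition assays: TRβ-LBD with Texas Red-labelled SRC2-2 peptide, and VDR with SRC2-3 peptide. Test compounds were 3-fold serially diluted in DMSO from a 10,000 μM top concentration and pin-transferred into the assay solutions. Each run was in triplicate and repeated twice, giving 6 replicates. EC50 is reported as the mean with standard deviation.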

[2] = test system: PEPCK gene transcription (TR-responsive) in HepG2 cells; assay: RT-PCR of T3-induced PEPCK transcription in HepG2 cells; type: cell-based; details: HepG2, co-treated with T3 (100 nM) and compound (1 μM and 100 nM), 24 h
Summary of the method: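 HepG2 cells were co-treated for 24 h with T3 (100 nM) and test compound at 1 μM or 100 nM. Controls were a T3 ligand antagonist and a known coactivator antagonist. mRNA was isolated and converted to cDNA, and diluted cDNA was used for real-time PCR of PEPCK. Fold induction was calculated by the ΔΔCt method, with two independent experiments in triplicate and standard errors.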

TRα / SRC2-2 interaction = target: T2, TRα / SRC2-2 interaction (Homo sapiens, UniProt P10827); assay: FP competition assay, TRα-coactivator; type: binding; details: in words
T2 sequence (P10827 1-410 isoform P10827-2): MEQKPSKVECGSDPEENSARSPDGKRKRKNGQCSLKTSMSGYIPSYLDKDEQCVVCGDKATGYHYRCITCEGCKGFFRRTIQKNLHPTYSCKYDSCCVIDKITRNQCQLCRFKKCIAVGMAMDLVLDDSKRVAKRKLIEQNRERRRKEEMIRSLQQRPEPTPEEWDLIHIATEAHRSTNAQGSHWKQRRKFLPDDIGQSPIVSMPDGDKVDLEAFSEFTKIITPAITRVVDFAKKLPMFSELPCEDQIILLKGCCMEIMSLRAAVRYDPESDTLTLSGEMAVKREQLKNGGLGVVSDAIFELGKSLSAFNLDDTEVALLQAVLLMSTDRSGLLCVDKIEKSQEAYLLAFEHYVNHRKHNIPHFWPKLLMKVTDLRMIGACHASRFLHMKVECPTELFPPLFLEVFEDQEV

[3] = target: T3, vitamin D receptor (VDR) / SRC2-3 interaction (Homo sapiens, UniProt P11473); assay: FP competition assay, VDR-SRC2-3 interaction; type: binding
T3 sequence (P11473 1-427): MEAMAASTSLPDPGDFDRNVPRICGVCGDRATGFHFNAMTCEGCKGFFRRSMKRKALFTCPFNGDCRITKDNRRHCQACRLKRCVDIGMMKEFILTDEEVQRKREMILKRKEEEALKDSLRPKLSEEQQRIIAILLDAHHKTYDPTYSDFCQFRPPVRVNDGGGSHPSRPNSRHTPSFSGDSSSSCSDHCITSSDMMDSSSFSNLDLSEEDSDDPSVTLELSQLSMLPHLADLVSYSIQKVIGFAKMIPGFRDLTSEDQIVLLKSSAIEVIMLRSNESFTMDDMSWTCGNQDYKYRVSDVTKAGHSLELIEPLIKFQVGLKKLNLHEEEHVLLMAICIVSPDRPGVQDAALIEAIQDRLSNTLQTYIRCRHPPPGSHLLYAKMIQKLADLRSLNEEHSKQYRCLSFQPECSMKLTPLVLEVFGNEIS
Summary of the method: as §1

SMILES	EC50 [1] [µM]	further results
CN(CC(=O)N(Cc1ccccc1)Cc1ccccc1)C(=O)c1ccc(S(C)(=O)=O)c([N+](=O)[O-])c1 [{4, 18}]	> 60	–
CS(=O)(=O)c1ccc(C(=O)NCC(=O)N(Cc2ccccc2)Cc2ccccc2)cc1[N+](=O)[O-] [3{1,18}]	3.6	Transcription of the PEPCK gene [2]: inhibited by the MSNBA 3{1,18} in dose-dependent manner; TRα-COA antagonism compared with TRβ (TRα / SRC2-2 interaction): slightly more potency against TRα
CS(=O)(=O)c1ccc(C(=O)NCC(=O)NC23CC4CC(CC(C4)C2)C3)cc1[N+](=O)[O-] [3{1,1}]	16	–
CCCN(C(=O)CN(C)C(=O)c1ccc(S(C)(=O)=O)c([N+](=O)[O-])c1)c1ccccc1 [{4,12}]	> 60	–
CS(=O)(=O)c1ccc(C(=O)NCCCC(=O)N2CCN(c3ccc(C(F)(F)F)cc3)CC2)cc1[N+](=O)[O-] [3{3,24}]	–	Activity against TR-SRC interaction ([1]; FP assay, in words): inactive; EC50 [3]: 7 µM
CN(C(=O)CNC(=O)c1ccc(S(C)(=O)=O)c([N+](=O)[O-])c1)c1ccccc1 [3{1, 11}]	5.8	–
CS(=O)(=O)c1ccc(C(=O)NCC(=O)N(Cc2ccccc2)c2ccccc2)cc1[N+](=O)[O-] [3{1,13}]	–	TRα-COA antagonism compared with TRβ (TRα / SRC2-2 interaction): slightly more potency against TRα
CCCN(C(=O)CNC(=O)c1ccc(S(C)(=O)=O)c([N+](=O)[O-])c1)c1ccccc1 [3{1,12}]	6.6	–
CS(=O)(=O)c1ccc(C(=O)NCCCC(=O)NC23CC4CC(CC(C4)C2)C3)cc1[N+](=O)[O-] [3{3,1}]	11	–
CN(CC(=O)NC12CC3CC(CC(C3)C1)C2)C(=O)c1ccc(S(C)(=O)=O)c([N+](=O)[O-])c1 [3{4,1}]	> 60	–
